Series [1] deals with Pseudomonas aeruginosa. The series can be described thus: Antibacterial activity against Pseudomonas aeruginosa Boston 41501 by agar-based assay. Format: functional, organism-based.
In series [2] the test system is Escovopsis. In words: Antifungal activity against Escovopsis ICBG740 at 100 ug measured after 21 days by ISP-2 agar based assay. Format: functional. Particulars: dose 100.0 µg, time 21.0 day. The method, boiled down: (§1)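 Agar plug challenge on ISP-2: the producing bacterium was grown alone at plate centre for 7 days, then each fungal strain was point-inoculated 3 cm from centre. 100 µg of compound or miconazole was applied directly at plate centre. Plates were monitored for 21 days at 28 °C, with two replicates per sample–fungus pair.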

A short description of series [3]: Selectivity index, ratio of CC50 for human THP1 cells to IC50 for antileishmanial activity against Leishmania donovani MHOM/ET/67/HU3 amastigotes infected in human THP1 cells after 120 hrs. Particulars: read-out: Ratio CC50/IC50. Format: toxicity, cell-based. In short, it runs like this: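 Index computed as CC50 in PMA-differentiated THP-1 cells (120 h Alamar Blue read-out) divided by IC50 against intracellular amastigotes in THP-1 (120 h exposure, Giemsa count).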

The subject of series [4] is Escovopsis. The series can be described thus: Antifungal activity against Escovopsis ICBG711 at 100 ug measured after 21 days by ISP-2 agar based assay. Format: functional. The following applies: dose 100.0 µg, time 21.0 day. In short, it runs like this: as §1
Series [5] has as its system Staphylococcus aureus. The series can be described thus: Antibacterial activity against methicillin-sensitive Staphylococcus aureus Wichita by agar-based assay. Format: functional, organism-based.
Series [6] deals with Escherichia coli. In words: Antibacterial activity against Escherichia coli ATCC 25922 by agar-based assay. Format: functional, organism-based.
Series [7] relates to Trichoderma. The series can be described thus: Antifungal activity against Trichoderma ICBG1100 at 100 ug measured after 21 days by ISP-2 agar based assay. The class given is functional, organism-based. The following applies: dose 100.0 µg, time 21.0 day. In short, it runs like this: as §1
Series [8] has as its system Cunninghamella. In words: Antifungal activity against Cunninghamella ICBG752 at 100 ug measured after 21 days by ISP-2 agar based assay. Format: functional, organism-based. The following applies: dose 100.0 µg, time 21.0 day. The method, boiled down: as §1
The subject of series [9] is Bacillus subtilis. The series can be described thus: Antibacterial activity against Bacillus subtilis NRS 231 by agar-based assay. Format: functional, organism-based.
The test system of series [10] is Leishmania donovani. In words: Antileishmanial activity against Leishmania donovani MHOM/ET/67/HU3 amastigotes infected in human THP1 cells assessed as parasite growth inhibition after 120 hrs by giemsa staining based inverted microscopic analysis. Format: functional, organism-based. The following applies: MHOM/ET/67/HU3, THP-1, 120 h. The method, boiled down: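 THP-1 cells (2×10^4/well, RPMI-1640) were differentiated with PMA 20 ng/mL for 72 h at 37 °C, 5% CO2. They were infected with late-stage promastigotes (2×10^5/well) for 24 h, washed, then exposed to serial dilutions for 120 h with a miltefosine control. Cells were methanol-fixed and Giemsa-stained, and amastigotes per macrophage counted microscopically relative to untreated wells. IC50 was from a variable-slope fit.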

Series [11] concerns Leishmania donovani. The series can be described thus: Antileishmanial activity against Leishmania donovani MHOM/ET/67/HU3 axenic promastigotes assessed as parasite growth inhibition after 72 hrs by resorufin dye based fluorometric analysis. Format: functional, organism-based. The following applies: MHOM/ET/67/HU3, 72 h. In short, it runs like this:
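Axenic promastigotes, 1×10^5 per well in log phase, in M199 pH 7.4 with 10% heat-inactivated FCS at 28 °C. Ten 2-fold dilutions from 0.125 to 64 µM (10 mM DMSO stocks) were incubated for 72 h; miltefosine was the reference. Alamar Blue was added for 3 h, read at ex 536/em 588 nm, normalized to untreated wells, and IC50 obtained by variable-slope fit.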

Series [12] is described as follows: Cytotoxicity against human THP1 cells assessed as growth inhibition after 120 hrs by Alamar blue dye based fluorometric analysis. Particulars: THP-1 cells. The class given is cell-based. The method, boiled down:
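PMA-differentiated THP-1 cells (2×10^4/well, PMA 20 ng/mL, 72 h, 37 °C, 5% CO2) were exposed to serial dilutions for 120 h with a doxorubicin control. Alamar Blue was added for 3 h, read at ex 536/em 588 nm, and inhibition taken relative to untreated wells. IC50 was from a variable-slope fit; mean ± SD of 3 biological replicates.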

Series [13] relates to Escovopsis. In words: Antifungal activity against Escovopsis ICBG741 at 100 ug measured after 21 days by ISP-2 agar based assay. Format: functional. Particulars: dose 100.0 µg, time 21.0 day. The method, boiled down:
as §1

The subject of series [14] is Escovopsis. The series can be described thus: Antifungal activity against Escovopsis ICBG1251 at 100 ug measured after 21 days by ISP-2 agar based assay. The class given is functional. The following applies: dose 100.0 µg, time 21.0 day. In short, it runs like this:
as §1

Activity calls are given as the source filed them. No cut-off for these calls is given here.

With `CC[C@H](O[C@H]1C[C@@](C)(O)[C@H](O[C@H]2CC[C@H](OC(=O)[C@H](C)[C@H](O)c3ccc4c(c3)C(=O)C=C(C)C4=O)[C@@H](C)O2)[C@H](C)O1)[C@H](C)[C@H](O)[C@@H](C)[C@H](O)[C@H](C)[C@H]1OC(=O)/C=C/[C@H](C)[C@H](O)C[C@H](O)CCC[C@@H](O)CC[C@@H](C)[C@H](O)C(=O)[C@@]2(O)C[C@@H](O)C[C@@H](C[C@@H](O)C[C@H](O)C[C@H](O)CCC[C@H](O)[C@@H]3O[C@H]3[C@@H]1C)O2`, the result in series [1], in series [5], in [6], in series [7], in series [8] and in series [9] was inactive. Further, the result in series [2], in series [4], in series [13] and in [14] was Active. For the same compound, in series [3], the selectivity ratio at 120 h worked out at 70.3. Further, the IC50 in series [10] worked out at 91 nM; in [11], 34 nM. Also, the half-maximal cytotoxic concentration (CC50) at 120 h in series [12] is 6.4 µM.
`COc1cccc2c1C(=O)c1c(O)c3c(c(O)c1C2=O)C[C@@](O)(C(=O)CO)C[C@@H]3O[C@H]1C[C@H](N)[C@H](O)[C@H](C)O1` [DOXORUBICIN]: in series [12], the 50% cytotoxic concentration (CC50) at 120 h is 0.58 µM.
For the compound `CC[C@H](O[C@H]1C[C@@](C)(O)[C@H](O[C@H]2CC[C@H](OC(=O)[C@H](C)[C@H](O)c3ccc4c(c3)C(=O)C=C(C)C4=O)[C@@H](C)O2)[C@H](C)O1)[C@H](C)[C@H](O)[C@@H](C)[C@H](O)[C@H](C)[C@H]1OC(=O)/C=C/[C@H](C)[C@H](O)C[C@H](O)CCC[C@@H](O)CC[C@@H](C)[C@H](O)C(=O)[C@@]2(O)C[C@@H](O)C[C@@H](C[C@@H](O)C[C@H](O)C[C@H](O)CCC[C@H](O)/C=C/[C@@H]1C)O2`, the outcome in [1], in [5], in series [6], in [7], in series [8] and in series [9] was inactive. The result in series [2], in series [4], in series [13] and in series [14] was Active. Further, the selectivity ratio at 120 h in series [3] stood at 4.94. Further, the results for the concentration for half-maximal inhibition (IC50) in [10] and in series [11] were 2320 nM and 118 nM, respectively. Moreover, in series [12], the CC50 at 120 h is 11.5 µM.
Consider `CC[C@H](O[C@H]1C[C@@](C)(O)[C@H](O[C@H]2CC[C@H](OC(=O)[C@H](C)[C@H](O)c3ccc4c(c3)C(=O)C=C(C)C4=O)[C@@H](C)O2)[C@H](C)O1)[C@H](C)[C@H](O)[C@@H](C)[C@H](O)[C@H](C)[C@H]1OC(=O)/C=C/[C@H](C)[C@H](O)C[C@H](O)CCC[C@@H](O)CC[C@@H](C)[C@H](O)C(=O)[C@]2(O)O[C@H](C[C@@H](O)C[C@H](O)C[C@H](O)CCC[C@H](O)[C@@H]3O[C@H]3[C@@H]1C)C[C@H](O)[C@H]2O`, for which the result in series [1], in [5], in series [6], in series [7], in [8] and in series [9] was inactive. The outcome in series [2], in series [4], in [13] and in series [14] was Active. Besides, the selectivity ratio at 120 h in [3] stood at 83.2. For the same compound, the results for the concentration for half-maximal inhibition (IC50) in series [10] and in [11] were 73 nM and 46 nM, respectively. Besides, in series [12], the half-maximal cytotoxic concentration (CC50) at 120 h was found to be 6.07 µM.
As to `CCCCCCCCCCCCCCCCOP(=O)([O-])OCC[N+](C)(C)C` [MILTEFOSINE], the selectivity ratio at 120 h in series [3] was 11.4. Further, the results for the half-maximal inhibitory concentration (IC50) in series [10] and in series [11] were 5330 nM and 4980 nM, respectively. The CC50 at 120 h in [12] stood at 60.7 µM.

These data come from ChEMBL document CHEMBL4715906, “Antileishmanial macrolides from ant-associated Streptomyces sp. ISID311” (Bioorg Med Chem, 2021).
